According to ChEMBL document CHEMBL3045005, “Synthesis and biological evaluation of new analogues of the active fungal metabolites N-(2-methyl-3-oxodecanoyl)-2-pyrroline and N-(2-methyl-3-oxodec-8-enoyl)-2-pyrroline (II)” (2000):
Calls of active or inactive are those of the source. The calls are words filed in the database; no cut-off is given here.

Tests used:
Geotrichum candidum [1] = assay: Fungicidal activity against Galactomyces geotrichum CCM 245 assessed as inhibition of radial mycelial growth at 100 ug/mL after 4 days; assay type: functional; conditions: CCM 245, 96 h, read-out: GI
Summary of the method: (§1)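 Compounds in acetone incorporated into PDA at 100 µg/mL. Acetone-only plates were the negative control, and benomyl at 2.5 µg/mL was the positive control. Plates were inoculated with spores from 7-day-old PDA cultures and incubated at 28 °C for 4 days (6 days for R. necatrix and V. dahliae). Radial mycelial growth was measured and % inhibition calculated against the control. Triplicate determinations, mean ± SD, ANOVA/LSD.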

Verticillium dahliae [2] = assay: Fungicidal activity against Verticillium dahliae CCM 269 assessed as inhibition of radial mycelial growth at 100 ug/mL after 6 days; assay type: functional; conditions: CCM 269, 144 h, read-out: GI; summary of the method: as §1
Oncopeltus fasciatus [3] = assay: Insecticidal activity against Oncopeltus fasciatus third-instar nymphs reared on diet based on sunflower seeds assessed as insect mortality at 10 ug/cm2 relative to untreated control; assay type: functional
Alternaria alternata [4] = assay: Fungicidal activity against Alternaria tenuis CECT 2662 assessed as inhibition of radial mycelial growth at 100 ug/mL after 4 days; assay type: functional; conditions: CECT 2662, 96 h, read-out: GI; summary of the method: as §1
Fusarium culmorum [5] = assay: Fungicidal activity against Fusarium culmorum CCM 172 assessed as inhibition of radial mycelial growth at 100 ug/mL after 4 days; assay type: functional; conditions: CCM 172, 96 h, read-out: GI; summary of the method: as §1
Aspergillus parasiticus [6] = assay: Fungicidal activity against Aspergillus parasiticus CECT 2681 assessed as inhibition of radial mycelial growth at 100 ug/mL after 4 days; assay type: functional; conditions: CECT 2681, 96 h, read-out: GI; summary of the method: as §1
[7] = system: Fusarium oxysporum f. sp. gladioli; assay: Fungicidal activity against Fusarium oxysporum f. sp. gladioli CCM 233 assessed as inhibition of radial mycelial growth at 100 ug/mL after 4 days; assay type: functional; conditions: CCM 233, 96 h, read-out: GI; summary of the method: as §1
Trichothecium roseum [8] = assay: Fungicidal activity against Trichothecium roseum CECT 2410 assessed as inhibition of radial mycelial growth at 100 ug/mL after 4 days; assay type: functional; conditions: CECT 2410, 96 h, read-out: GI; summary of the method: as §1
Penicillium italicum [9] = assay: Fungicidal activity against Penicillium italicum CECT 2294 assessed as inhibition of radial mycelial growth at 100 ug/mL after 4 days; assay type: functional; conditions: CECT 2294, 96 h, read-out: GI; summary of the method: as §1
[10] = system: Fusarium oxysporum f. sp. niveum; assay: Fungicidal activity against Fusarium oxysporum f. sp. niveum CCM 259 assessed as inhibition of radial mycelial growth at 100 ug/mL after 4 days; assay type: functional; conditions: CCM 259, 96 h, read-out: GI; summary of the method: as §1
Trichoderma viride [11] = assay: Fungicidal activity against Hypocrea rufa CECT 2423 assessed as inhibition of radial mycelial growth at 100 ug/mL after 4 days; assay type: functional; conditions: CECT 2423, 96 h, read-out: GI; summary of the method: as §1
[12] = system: Colletotrichum gloeosporioides; assay: Fungicidal activity against Colletotrichum gloeosporioides CECT 2859 assessed as inhibition of radial mycelial growth at 100 ug/mL after 4 days; assay type: functional; conditions: CECT 2859, 96 h, read-out: GI; summary of the method: as §1
Colletotrichum coccodes [13] = assay: Fungicidal activity against Colletotrichum coccodes CCM 327 assessed as inhibition of radial mycelial growth at 100 ug/mL after 4 days; assay type: functional; conditions: CCM 327, 96 h, read-out: GI; summary of the method: as §1
Oncopeltus fasciatus [14] = assay: Insecticidal activity against Oncopeltus fasciatus third-instar nymphs reared on diet based on sunflower seeds assessed as insect mortality at 5 to 10 ug/cm2 relative to untreated control; assay type: functional, organism-based
Oncopeltus fasciatus [15] = assay: Insecticidal activity against Oncopeltus fasciatus third-instar nymphs reared on diet based on sunflower seeds assessed as insect mortality at 5 ug/cm2 relative to untreated control; assay type: functional
Oncopeltus fasciatus [16] = assay: Insecticidal activity against Oncopeltus fasciatus third-instar nymphs reared on diet based on sunflower seeds assessed as insect mortality at 7.5 ug/cm2 relative to untreated control; assay type: functional
Alternaria alternata [17] = assay: Fungicidal activity against Alternaria tenuis CECT 2662 assessed as inhibition of radial mycelial growth at 2.5 ug/mL after 4 days; assay type: functional; conditions: CECT 2662, 96 h, read-out: GI
Summary of the method: (§2)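 Benomyl added to PDA at 2.5 µg/mL; acetone-only PDA plates served as controls. Plates were inoculated with spores from seven-day-old PDA cultures of each fungus and incubated at 28 °C for 4 days. Radial mycelial growth was measured and % inhibition was calculated against control-plate growth. Three independent determinations; means ± SD; ANOVA with LSD test.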

Fusarium culmorum [18] = assay: Fungicidal activity against Fusarium culmorum CCM 172 assessed as inhibition of radial mycelial growth at 2.5 ug/mL after 4 days; assay type: functional; conditions: CCM 172, 96 h, read-out: GI; summary of the method: as §2
[19] = system: Phytophthora citrophthora; assay: Fungicidal activity against Phytophthora citrophthora assessed as inhibition of radial mycelial growth at 2.5 ug/mL after 4 days; assay type: functional; conditions: 96 h, read-out: GI; summary of the method: as §2
Colletotrichum coccodes [20] = assay: Fungicidal activity against Colletotrichum coccodes CCM 327 assessed as inhibition of radial mycelial growth at 2.5 ug/mL after 4 days; assay type: functional; conditions: CCM 327, 96 h, read-out: GI; summary of the method: as §2
Geotrichum candidum [21] = assay: Fungicidal activity against Galactomyces geotrichum CCM 245 assessed as inhibition of radial mycelial growth at 2.5 ug/mL after 4 days; assay type: functional; conditions: CCM 245, 96 h, read-out: GI; summary of the method: as §2
[22] = system: Fusarium oxysporum f. sp. gladioli; assay: Fungicidal activity against Fusarium oxysporum f. sp. gladioli CCM 233 assessed as inhibition of radial mycelial growth at 2.5 ug/mL after 4 days; assay type: functional; conditions: CCM 233, 96 h, read-out: GI; summary of the method: as §2
Trichothecium roseum [23] = assay: Fungicidal activity against Trichothecium roseum CECT 2410 assessed as inhibition of radial mycelial growth at 2.5 ug/mL after 4 days; assay type: functional; conditions: CECT 2410, 96 h, read-out: GI; summary of the method: as §2
[24] = system: Colletotrichum gloeosporioides; assay: Fungicidal activity against Colletotrichum gloeosporioides CECT 2859 assessed as inhibition of radial mycelial growth at 2.5 ug/mL after 4 days; assay type: functional; conditions: CECT 2859, 96 h, read-out: GI; summary of the method: as §2
Trichoderma viride [25] = assay: Fungicidal activity against Hypocrea rufa CECT 2423 assessed as inhibition of radial mycelial growth at 2.5 ug/mL after 4 days; assay type: functional; conditions: CECT 2423, 96 h, read-out: GI; summary of the method: as §2
Aspergillus parasiticus [26] = assay: Fungicidal activity against Aspergillus parasiticus CECT 2681 assessed as inhibition of radial mycelial growth at 2.5 ug/mL after 4 days; assay type: functional; conditions: CECT 2681, 96 h, read-out: GI; summary of the method: as §2
Verticillium dahliae [27] = assay: Fungicidal activity against Verticillium dahliae CCM 269 assessed as inhibition of radial mycelial growth at 2.5 ug/mL after 6 days; assay type: functional; conditions: CCM 269, 144 h, read-out: GI
Summary of the method: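 Benomyl added to PDA at 2.5 µg/mL; acetone-only PDA plates served as controls. Plates were inoculated with spores from seven-day-old PDA cultures and incubated at 28 °C for 6 days. Radial mycelial growth was measured and % inhibition was calculated relative to control plates. Three independent determinations; means ± SD; ANOVA with LSD test.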

Penicillium italicum [28] = assay: Fungicidal activity against Penicillium italicum CECT 2294 assessed as inhibition of radial mycelial growth at 2.5 ug/mL after 4 days; assay type: functional; conditions: CECT 2294, 96 h, read-out: GI; summary of the method: as §2
[29] = system: Fusarium oxysporum f. sp. niveum; assay: Fungicidal activity against Fusarium oxysporum f. sp. niveum CCM 259 assessed as inhibition of radial mycelial growth at 2.5 ug/mL after 4 days; assay type: functional; conditions: CCM 259, 96 h, read-out: GI; summary of the method: as §2

Row | Compound | inhibition of growth at 100 µg/mL (Geotrichum candidum [1]) [%] | inhibition of growth at 100 µg/mL (Verticillium dahliae [2]) [%] | inhibition of growth at 100 µg/mL (Alternaria alternata [4]) [%] | inhibition of growth at 100 µg/mL (Fusarium culmorum [5]) [%] | inhibition of growth at 100 µg/mL (Aspergillus parasiticus [6]) [%] | inhibition of growth at 100 µg/mL [7] [%] | inhibition of growth at 100 µg/mL (Trichothecium roseum [8]) [%] | inhibition of growth at 100 µg/mL (Penicillium italicum [9]) [%] | inhibition of growth at 100 µg/mL [10] [%] | inhibition of growth at 100 µg/mL (Trichoderma viride [11]) [%] | inhibition of growth at 100 µg/mL [12] [%] | inhibition of growth at 100 µg/mL (Colletotrichum coccodes [13]) [%] | Activity (Oncopeltus fasciatus [14]) | also measured
1 | CCCCCCCC(=C1C(=O)OC(C)(C)OC1=O)N1CC=CC1 | 23.9 | 13.9 | 21.1 | 39.7 | 39.3 | 26 | 38.6 | 29.9 | 28 | 54 | 29.9 | 18.8 | – | mortality at 10 µg/cm2 (Oncopeltus fasciatus [3]): 40%
2 | CCCCCCCC(O)C(C)C(=O)N1CCCC1=O (stereo not drawn) | 0 | 45.9 | 38.1 | 24.3 | 31.5 | 36.5 | 19.6 | 33.3 | 33.3 | 38 | 36.6 | 69 | inactive | –
3 | CC(C(=O)C(C)c1cccc(Oc2ccccc2)c1)C(=O)N1CCCC1 (stereo not drawn) | 12.3 | 19 | 39.5 | 23.5 | 27.9 | 23.1 | 46.6 | 22.2 | 17.4 | 30.7 | 41.4 | 37.6 | inactive | –
4 | CCCCCCCC(=O)N1CC=CC1 | 0 | 39.6 | 51.4 | 24.5 | 19.3 | 38.5 | 34.3 | 31.2 | 30.5 | 38 | 35.4 | 76.7 | – | mortality at 5 µg/cm2 (Oncopeltus fasciatus [15]): 20%; mortality at 7.5 µg/cm2 (Oncopeltus fasciatus [16]): 100%
5 | CC1=C(C2CC2)OC2CCCN2C1=O (stereo not drawn) | 0 | 65.4 | 23.9 | 38.9 | 11.3 | 24.1 | 0 | 23.6 | 26.2 | 0 | 11.8 | 37.8 | inactive | –
6 | CC(C(=O)C(C)(C)C(=O)N1CCCC1)c1cccc(Oc2ccccc2)c1 (stereo not drawn) | 11.7 | 22.7 | 55.2 | 16.3 | 37.9 | 34.8 | 53.2 | 17.8 | 36.9 | 38.7 | 62.2 | 55.7 | inactive | –
7 | CCCCCCCC(=O)CC(=O)N1CCCC1=O | 0 | 49.8 | 30.2 | 8.2 | 21.3 | 35.5 | 0 | 26.4 | 27.6 | 22 | 34.5 | 48.3 | inactive | –
8 | CCCCCCCC(=O)C(C)C(=O)N1CCCC1=O (stereo not drawn) | 24.4 | 56.2 | 47.5 | 18.1 | 31.7 | 26.8 | 49.5 | 8.6 | 21 | 21.1 | 35.6 | 52 | inactive | –
9 | CCCCNC(=O)n1c(NC(=O)OC)nc2ccccc21 [BENOMYL] | – | – | – | – | – | – | – | – | – | – | – | – | – | inhibition of growth at 2.5 µg/mL (Alternaria alternata [17]): 0%; inhibition of growth at 2.5 µg/mL (Fusarium culmorum [18]): 87%; inhibition of growth at 2.5 µg/mL [19]: 100%; inhibition of growth at 2.5 µg/mL (Colletotrichum coccodes [20]): 100%; inhibition of growth at 2.5 µg/mL (Geotrichum candidum [21]): 0%; inhibition of growth at 2.5 µg/mL [22]: 11.1%; inhibition of growth at 2.5 µg/mL (Trichothecium roseum [23]): 100%; inhibition of growth at 2.5 µg/mL [24]: 100%; inhibition of growth at 2.5 µg/mL (Trichoderma viride [25]): 100%; inhibition of growth at 2.5 µg/mL (Aspergillus parasiticus [26]): 100%; inhibition of growth at 2.5 µg/mL (Verticillium dahliae [27]): 100%; inhibition of growth at 2.5 µg/mL (Penicillium italicum [28]): 100%; inhibition of growth at 2.5 µg/mL [29]: 100%
